Measured values published in ChEMBL document CHEMBL6114936, “S-MGBs bearing amidine tail groups are potent, selective antiplasmodial agents” (RSC Med Chem, 2025).
Activity calls are given as the source filed them. The calls are words filed in the database; no cut-off is given here.

Columns and labels:
[1] = Selectivity index, ratio of IC50 for HEK293 cells to IC50 for antiplasmodial activity against ring stage chloroquine-sensitive Plasmodium falciparum 3D7; format: toxicity, cell-based; settings: human, read-out: Ratio IC50
Method in brief: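 SI is HEK293 IC50 divided by P. falciparum 3D7 IC50. Parasites were sorbitol-synchronized twice, and rings were exposed 72 h at 37 °C (90% N2, 5% CO2, 5% O2), then DAPI-stained and imaged confocally. […] Where no accurate HEK293 IC50 was obtained, a relative IC50 or the top concentration was used and SI reported as a bound.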

[2] = Cytotoxicity against HEK293 cells assessed as cell growth inhibition measured after 72 hrs by resazurin dye based fluorescence assay relative to IC50; format: toxicity; settings: human
Method in brief: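 HEK293 cells grown in DMEM with 10% FBS and exposed to compound for 72 h at 37 °C, 5% CO2. Medium was then replaced with 44 μM resazurin, incubated 5–6 h more, and fluorescence read at 530/595 nm. Top concentration 80 μM. Curves were duplicate, 11-point dose response.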

DNA [3] = test: Binding affinity to 5'-CGCATATATGCG-3' DNA (unknown origin) assessed as bound as dimer [DS + 2 M] in charge states 5- and 4- at 100 uM by native mass spectrometry; format: nucleic-acid assay
Method in brief: (§1)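 Final sample: 9 μM DNA, 100 μM KCl, 100 μM S-MGB, 1% DMSO in 150 mM ammonium acetate pH 7. DNA with 1% DMSO and no ligand served as control. Sprayed in negative mode at 1.0–1.2 kV. Free, monomer- and dimer-bound DS species were read by charge state.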

DNA [4] = test: Binding affinity to 5'-CGCATATATGCG-3' DNA (unknown origin) assessed as bound as monomer [DS + 1 M] in charge states 5- at 100 uM by native mass spectrometry; format: nucleic-acid assay; method in brief: as §1
DNA [5] = test: Binding affinity to 5'-CGCATATATGCG-3' DNA (unknown origin) assessed as appearance of small m/z peak corresponding to free ds DNA oligo at 100 uM by native mass spectrometry; format: nucleic-acid assay; method in brief: as §1
[6] = Selectivity ratio of IC50 for antiplasmodial activity against ring stage chloroquine-resistant Plasmodium falciparum Dd2 to IC50 for antiplasmodial activity against ring stage chloroquine-sensitive Plasmodium falciparum 3D7; format: functional
Method in brief: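 Ring-stage P. falciparum Dd2 and 3D7, twice sorbitol-synchronised, in RPMI-1640 with 25 mM HEPES, 5% human AB serum, Albumax II, hypoxanthine. Exposed 72 h at 37 °C (90% N2/5% CO2/5% O2), 11-point dose response. DAPI stain, confocal imaging, % inhibition against in-plate controls, four-parameter IC50. Two independent duplicate runs. Ratio is Dd2 IC50/3D7 IC50.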

Row | SMILES | IC50 at 72 h [2] [µM] | other results
1 | COc1cccc(/C=C/c2ccc(C(=O)Nc3cc(C(=O)Nc4cc(C(=O)NCCC(=N)N)n(C)c4)n(C)c3)cn2)c1 | 45 | selectivity ratio [1]: > 336; Activity (DNA [3]): Active; Activity (DNA [4]): inactive
2 | Cn1cc(NC(=O)c2cc(NC(=O)c3ccc(/C=C/c4cccc(F)c4)cc3)cn2C)cc1C(=O)NCCC(=N)N | 40 | –
3 | CC(C)CCc1sc(NC(=O)c2cc(NC(=O)c3cc(NC(=O)c4cccc(F)c4)cn3C)cn2C)nc1C(=O)NCCCN(C)C | 40 | –
4 | Cn1cc(NC(=O)c2cc(NC(=O)c3ccc(/C=C/c4ccc5ccccc5c4)cc3)cn2C)cc1C(=O)NCCC(=N)N | 80 | selectivity ratio [1]: > 265; Activity (DNA [3]): Active; Activity (DNA [4]): Active; Activity (DNA [5]): Active
5 | CN(C)CCCNC(=O)c1cc(NC(=O)c2cc(NC(=O)c3cc(NC(=N)c4cc5ccccc5cn4)cn3C)cn2C)cn1C | 21 | –
6 | CCc1nc(N)nc(N)c1-c1ccc(Cl)cc1 [PYRIMETHAMINE] | – | Ratio IC50 [6]: >29740
7 | COc1cccc(/C=C/c2ccc(C(=O)Nc3cc(C(=O)Nc4cc(C(=O)NCCN(C)C)n(C)c4)n(C)c3)cc2)c1 | 20 | –
8 | Cn1cc(NC(=O)c2cc(NC(=O)c3ccc(/C=C/C(=O)Nc4ccccc4O)cc3)cn2C)cc1C(=O)NCCC(=N)N | 40 | –
9 | CC(C)CCn1cc(NC(=O)c2cc(NC(=O)c3cc(NC(=N)c4cc5ccccc5cn4)cn3C)cn2C)cc1C(=O)NCCCN(C)C | 40 | –
10 | COc1ccc(/C=C/c2ccc(C(=O)Nc3cc(C(=O)Nc4cc(C(=O)NCCC(=N)N)n(C)c4)n(C)c3)cc2)cc1.O=C(O)C(F)(F)F | 40 | Ratio IC50 [6]: 1.4
11 | Cn1cc(NC(=O)c2cc(NC(=O)c3ccc(/C=C/c4ccncc4)cc3)cn2C)cc1C(=O)NCCC(=N)N | 40 | selectivity ratio [1]: > 613; Activity (DNA [3]): Active; Activity (DNA [4]): inactive
12 | Cn1cc(NC(=O)c2cc(NC(=O)c3ccc(/C=C/c4ccc(C(F)(F)F)cc4)cc3)cn2C)cc1C(=O)NCCN1CCOCC1 | 40 | –
13 | Cn1cc(NC(=O)c2cc(NC(=O)c3ccc(/C=C/c4ccc(F)cc4)cc3)cn2C)cc1C(=O)NCCC(=N)N | 40 | –
14 | Cn1cc(NC(=O)c2cc(NC(=O)c3ccc(/C=C/c4ccc5nsnc5c4)cc3)cn2C)cc1C(=O)NCCN1CCOCC1 | 11 | –
15 | Cn1cc(NC(=O)c2cc(NC(=O)c3ccc(NC(=O)c4cccc(F)c4)cc3)cn2C)cc1C(=O)NCCC(=N)N | 40 | –
16 | Cn1cc(NC(=O)c2cc(NC(=O)c3ccc(NC(=O)c4ccc(F)cc4)cc3)cn2C)cc1C(=O)NCCC(=N)N | 35 | –
17 | COc1cccc(/C=C/c2ccc(C(=O)Nc3cc(C(=O)Nc4cc(C(=O)NCCCN(C)C)n(C)c4)n(C)c3)cc2)c1 | 35 | selectivity ratio [1]: > 195
